{"source": "paper PMC4172508", "about": "(Bioorganic & medicinal chemistry, 2014)", "key": {"[1]": {"test": "Tissue distribution in nude mice bearing Calu3 xenograft tumors", "format": "in vivo", "conditions": "24 h", "outline": "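Nude mice (7–8 weeks) bearing subcutaneous Calu3 xenografts, one per group, received 60 mg/kg by tail vein in Solutol HS15/ethanol/0.9% NaCl. Mice were euthanised at 24 h. Liver, lungs, kidneys, spleen, small intestine and tumour were homogenised in methanol (50 mg/ml) on ice and mixed 1:1 with acetonitrile containing 0.2% formic acid and internal standard. Samples were centrifuged at 4°C and analysed by HPLC/MS.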"}, "H460 cells [2]": {"tested_on": "H460 cells", "test": "Cell viability, sulforhodamine B assay", "format": "cell-based", "conditions": "H460, 3 days after treatment", "outline": "(§1)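 Human lung cancer cells were treated with a range of test-compound concentrations. Viability was read by sulforhodamine B assay 3 days after treatment. DMSO-treated control cells were set as 100. Values are mean ± SD of quadruplicate wells.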"}, "liver": {"tested_on": "liver", "test": "Histopathological analysis on livers", "format": "in vivo", "conditions": "150 mg/kg once, livers harvested 48 h after treatment", "outline": "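Mice received a single 150 mg/kg dose of test compound. Livers were harvested at 48 h, sectioned and examined histologically, with two mice per group.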"}, "H157 cells [3]": {"tested_on": "H157 cells", "test": "Cell viability, sulforhodamine B assay", "format": "cell-based", "conditions": "H157, 3 days after treatment", "outline": "as §1"}, "[4]": {"test": "Stability of injectable solution", "format": "physicochemical"}, "liver functions": {"tested_on": "liver functions", "test": "Serum liver enzyme levels", "format": "in vivo", "conditions": "for serum liver enzyme activities: 25 mg/kd/day, each day for 8 days, blood 3 days after last treatment"}, "[5]": {"test": "Stability of stock solution", "format": "physicochemical", "conditions": "Solutol HS15 and ethyl alcohol", "outline": "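Stock solution: 70 mg prodrug or 60 mg parent drug per ml of 75% (w/v) Solutol HS15 in ethanol (about 20% v/v ethanol). It was stored in capped brown glass tubes at room temperature or 4°C. At intervals, samples were diluted 100-fold in acetonitrile/water (4/1) for C18 HPLC with UV detection at 280 nm.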"}, "Balb/c mice": {"tested_on": "Balb/c mice", "test": "Acute toxicity study", "format": "in vivo"}, "H1299 cells [6]": {"tested_on": "H1299 cells", "test": "Cell viability, sulforhodamine B assay", "format": "cell-based", "conditions": "H1299, 3 days after treatment", "outline": "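Sulforhodamine B assay on the lung cancer line. Cells were exposed to a range of test compound concentrations, and viability was read 3 days after treatment. DMSO-treated control cells were set to 100. Values are mean ± SD of quadruplicate wells.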"}, "[7]": {"test": "Release of NSC-743380 from esterified derivatives in PBS", "format": "physicochemical", "conditions": "PBS pH 7.4, 0.5 mg/ml, 37°C", "outline": "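Test compound was made to 0.5 mg/ml in PBS pH 7.4 containing 12% DMSO and 18% acetonitrile (diluted from a DMSO/acetonitrile stock). It was held in a 37°C water bath for up to 24 h. Aliquots were taken at 0–24 h, frozen at −20°C, diluted 50-fold in acetonitrile and run on C18 HPLC (acetonitrile/water gradient, 0.2% formic acid, UV 280 nm). Data come from one of two experiments.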"}, "[8]": {"test": "Stability of powder during storage", "format": "physicochemical", "conditions": "for time powder stable without detectable changes: non-evacuated container; for stability of powder (remaining): 37°C", "outline": "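Powdered test compounds were stored at 4°C, room temperature (21°C) or 37°C. Aliquots were taken at time points and kept at −20°C. Each was dissolved in DMSO, diluted with 9 volumes of acetonitrile and analysed by C18 HPLC (acetonitrile/water gradient with 0.2% formic acid, UV 280 nm).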"}, "Calu3 cells [9]": {"tested_on": "Calu3 cells", "test": "Cell viability, sulforhodamine B assay", "format": "cell-based, human", "conditions": "Calu3, 3 days after treatment", "outline": "as §1"}, "H157 cells [10]": {"tested_on": "H157 cells", "conditions": "previous study ref 5; cited from earlier work"}, "Calu3 cells [11]": {"tested_on": "Calu3 cells", "conditions": "previous study ref 5; cited from earlier work"}, "H460 cells [12]": {"tested_on": "H460 cells", "conditions": "previous study ref 5; cited from earlier work"}, "[13]": {"conditions": "especially in low-pH conditions; cited from earlier work"}, "[14]": {"conditions": "compared with oncrasin-60 (NSC-741909); cited from earlier work"}, "H1299 cells [15]": {"tested_on": "H1299 cells", "conditions": "previous study ref 5; cited from earlier work"}, "[16]": {"tested_on": "KRAS-mutant lung cancer cell line H157 xenografts", "conditions": "cited from earlier work"}, "[17]": {"tested_on": "human renal cancer cell line A498 xenograft", "conditions": "compared with oncrasin-60 (NSC-741909); cited from earlier work"}, "[18]": {"conditions": "animals treated with oncrasin-266, 60 mg/kg i.v."}, "[19]": {"conditions": "150 mg/kg daily for 3 days, blood on day 6, surviving mice"}, "[20]": {"conditions": "150 mg/kg i.p. daily for 3 days, 3 mice/group"}, "[21]": {"conditions": "300 mg/kg i.p. on day 1 and day 2, 3 Balb/c mice/group"}}, "data": [{"smiles": "O=C(CC1CCCCC1)OCc1cn(Cc2cccc(Cl)c2)c2ccccc12", "note": "[oncrasin-266, [1-(3-chlorobenzyl)-1H-indol-3-yl]methyl 2-cyclohexylacetate]", "values": [{"measurement": "oncrasin-266 detected in the liver", "setting": "[1]; [18]", "result": "high concentration"}, {"measurement": "anticancer activity (cell viability)", "setting": "H460 cells [2]", "result": "equivalent anticancer activity as NSC743380"}, {"measurement": "histopathological changes in liver", "setting": "liver", "result": "no obvious changes"}, {"measurement": "anticancer activity (cell viability)", "setting": "H157 cells [3]", "result": "equivalent anticancer activity as NSC743380"}, {"measurement": "release of NSC-743380 from oncrasin-266", "setting": "[4]; injectable solution, 7 hours, 37°C", "result": "higher than 10%"}, {"measurement": "oncrasin-266 hydrolyzed to release NSC-743380", "setting": "[4]; injectable solution, within 7 hours, room temperature", "result": "about 10%"}, {"measurement": "serum liver enzyme activities", "setting": "liver functions", "result": "mostly in normal ranges"}, {"measurement": "blood alanine transaminase (ALT)", "setting": "liver functions; [19]", "result": "about 115 Units/L"}, {"measurement": "blood alkaline phosphatase (ALP)", "setting": "liver functions; [19]", "result": "~50", "unit": "Units/L"}, {"measurement": "time stable in stock solution", "setting": "[5]; 4°C", "result": "at least 4 weeks"}, {"measurement": "time stable in stock solution", "setting": "[5]; room temperature", "result": "at least 2 weeks"}, {"measurement": "survival / death of mice", "setting": "Balb/c mice; [20]", "result": "none of the oncrasin-266-treated mice died"}, {"measurement": "survival / death of mice", "setting": "Balb/c mice; [21]", "result": "one died on day 4 and the remaining two survived for at least 2 weeks"}, {"measurement": "tolerability in vivo", "setting": "Balb/c mice; 150-300 mg/kg i.p., mice", "result": "better tolerated than NSC-743380"}, {"measurement": "anticancer activity (cell viability)", "setting": "H1299 cells [6]", "result": "resistant"}, {"measurement": "time to complete the release of NSC-743380", "setting": "[7]", "result": "about 6 hours"}, {"measurement": "time powder stable without detectable changes", "setting": "[8]; 4°C", "result": "at least 90 days"}, {"measurement": "stability of powder (remaining)", "setting": "[8]; by day 90", "result": "< 5", "unit": "%"}, {"measurement": "time powder stable without detectable changes", "setting": "[8]; room temperature", "result": "at least 90 days"}, {"measurement": "anticancer activity (cell viability)", "setting": "Calu3 cells [9]", "result": "equivalent anticancer activity as NSC743380"}]}, {"smiles": "OCc1cn(Cc2cccc(Cl)c2)c2ccccc12", "note": "[NSC-743380]", "values": [{"measurement": "sensitivity of cells to NSC743380 therapy", "setting": "H157 cells [10]", "result": "highly sensitive"}, {"measurement": "sensitivity of cells to NSC743380 therapy", "setting": "Calu3 cells [11]", "result": "highly sensitive"}, {"measurement": "sensitivity of cells to NSC743380 therapy", "setting": "H460 cells [12]", "result": "highly sensitive"}, {"measurement": "behaviour in solutions with water", "setting": "[13]", "result": "tends to form dimers in solutions with water and loses activity"}, {"measurement": "maximum tolerated dose / tolerability", "setting": "[14]", "result": "much better tolerated"}, {"measurement": "tissues in which NSC-743380 was detectable", "setting": "[1]; [18]", "result": "liver, lungs, kidneys, and subcutaneous tumor tissue"}, {"measurement": "tissues in which NSC-743380 was detected", "setting": "[1]; mice treated with NSC-743380, 60 mg/kg i.v.", "result": "lungs, intestine, and subcutaneous tumor tissue"}, {"measurement": "sensitivity of cells to NSC743380 therapy", "setting": "H1299 cells [15]", "result": "resistant"}, {"measurement": "histopathological changes in liver", "setting": "liver", "result": "liver cell damage (necrosis) was obvious"}, {"measurement": "in vivo tumor suppression", "setting": "[16]", "result": "significant in vivo tumor suppression"}, {"measurement": "loss in injectable solution", "setting": "[4]; 37°C, 7 h", "result": "more than 20%"}, {"measurement": "change in injectable solution", "setting": "[4]; room temperature, 7 h", "result": "little change"}, {"measurement": "serum liver enzyme activities", "setting": "liver functions", "result": "mostly in normal ranges"}, {"measurement": "blood alanine transaminase (ALT)", "setting": "liver functions; [19]", "result": "about 1936 Units/L"}, {"measurement": "time stable in stock solution", "setting": "[5]; room temperature", "result": "at least 1 weeks"}, {"measurement": "survival / death of mice", "setting": "Balb/c mice; [20]", "result": "Two mice in the NSC-743380-treated group died on day 5"}, {"measurement": "survival / death of mice", "setting": "Balb/c mice; [21]", "result": "All three mice injected with NSC-743380 died on day 3"}, {"measurement": "anticancer activity (cell viability)", "setting": "H1299 cells [6]", "result": "resistant"}, {"measurement": "anticancer activity in xenograft tumor model", "setting": "[17]", "result": "more effective anticancer activity"}, {"measurement": "stability of powder (remaining)", "setting": "[8]; over 14 days", "result": "< 5", "unit": "%"}]}]}
